# Compound activity as filed in PubChem.
# Compounds with a hit are over-represented: about 2% of the library has one in this group of screens.
# CHRM1 agonist: agonists of human M1 muscarinic receptor; CHO-K1 hM1, Fluo-8 calcium fluorescence, agonist mode; 0% DMSO, 100% acetylcholine EC100; 0.33% of 360,000 active; activation, % at 3 µM;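 active = activation above the run's mean compound activation plus 3 SD, cut at about 16% in these data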;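 note: peak over basal fluorescence ratio within a 140 s kinetic read after compound addition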
# M5 PAM: CHRM5 positive allosteric modulation | P08912 | CHO-K1 hM5, Fluo-8 calcium, ACh EC20 PAM; 0% = ACh EC20, 100% = ACh EC100 | activation, % at 3 µM | 0.3% of 360,000 active | AID 624038;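 active = activation above the run cutoff, the mean activation of all test compounds plus 3 SD, cut at about 18% in these data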
# Target sequence (P08912 whole entry, looked up): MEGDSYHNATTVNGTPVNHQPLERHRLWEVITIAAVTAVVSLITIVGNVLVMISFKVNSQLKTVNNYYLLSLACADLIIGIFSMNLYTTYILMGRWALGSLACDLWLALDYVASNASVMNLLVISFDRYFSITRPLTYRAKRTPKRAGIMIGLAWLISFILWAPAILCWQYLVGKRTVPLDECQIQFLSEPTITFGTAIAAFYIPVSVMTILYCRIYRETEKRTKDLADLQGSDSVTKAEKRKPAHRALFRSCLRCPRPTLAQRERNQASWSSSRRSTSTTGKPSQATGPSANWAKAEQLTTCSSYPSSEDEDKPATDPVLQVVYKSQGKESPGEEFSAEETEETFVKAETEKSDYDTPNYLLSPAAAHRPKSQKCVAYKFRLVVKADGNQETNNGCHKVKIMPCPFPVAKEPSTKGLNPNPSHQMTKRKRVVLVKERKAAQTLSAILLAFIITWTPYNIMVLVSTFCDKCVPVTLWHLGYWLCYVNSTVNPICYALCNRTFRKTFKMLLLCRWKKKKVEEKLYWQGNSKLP
#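 Measured by: Fluo-8 calcium fluorescence; material: human M5 receptor in CHO-K1 cells; schedule: Post-acetylcholine fluorescence recording 140 s; benchmarks: low control EC20 acetylcholine (0%), high control EC100 acetylcholine (100%); read-out: Max/basal fluorescence ratio as % of EC20–EC100 ACh window; compound: single dose, 3 µM nominal final test concentration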
# CHRM1 PAM: positive allosteric modulators of human M1 muscarinic receptor; P11229; CHO-K1 hM1, Fluo-8 calcium fluorescence, ACh EC20; 0% = ACh EC20, 100% = maximal ACh; activation, % at 3 µM; 0.088% of 360,000 active; AID 588819; in the data active = activation above about 19%, passing the limit was not always enough
# M1 antag: human CHRM1 antagonism. CHO-K1 hM1, Fluo-8 calcium fluorescence, ACh EC80 antagonist. AID 588852. 1.3% of 360,000 active. P11229. inhibition, % at 3 µM;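 active = percent inhibition above its own plate's cutoff, namely the mean of that plate's compound wells plus 3 SD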;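 note: peak over basal fluorescence ratio during 140 s after agonist addition; 0% = ACh EC80 plus DMSO and 100% = DMSO alone without agonist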
# M5 antag: blocks acetylcholine activation of human M5 receptor; P08912; CHO-hM5 cells, Fluo-8 calcium fluorescence, ACh EC80; inhibition, % at 3 µM; 0.59% of 360,000 active;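 active = inhibition above a per-plate cutoff, the mean of that plate's test compounds plus 3 SD, cut at about 27% in these data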;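 note: 0% = acetylcholine EC80 with DMSO and 100% = DMSO without agonist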
# M5 ag: agonists of human muscarinic M5 receptor (CHRM5). 0.19% of 360,000 active. P08912. AID 624037. activation, % at 3 µM. CHO-K1 hM5 cells, Fluo-8 calcium fluorescence; 0% DMSO wells, 100% maximal acetylcholine response;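 active = activation above the run's mean over test compounds plus 3 SD, cut at about 23% in these data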;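 note: signal is peak over basal fluorescence ratio across the kinetic read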
# The depositor's hits bear a star; nt = no result shown.
SMILES,CHRM1 agonist,M5 PAM,CHRM1 PAM,M1 antag,M5 antag,M5 ag
C[C@@H]1CN([C@H](C)CO)C(=O)CCCn2nncc2CO[C@H]1CN(C)C(=O)Cc1ccccc1,-2,2,0,5,-4,1
CCCCC[C@H](C)N1C[C@@H](COCc2ccccc2)Oc2cc(N3CCC[C@H]3C(N)=O)ccc2S1(=O)=O,nt,2,nt,nt,5,4
CCOC(=O)N1CCC(N2CCCC(C(=O)c3cccc(OC)c3)C2)CC1 (stereo not given),-7,-10,-21,54*,-3,-19
OCC(C#CCN1CCCCC1)NCc1ccccc1 (stereo not given),-8,1,-5,7,-4,-7
O=C(Oc1ccc(Br)cc1C(=S)N1CCCC1)c1ccccc1F,-9,-11,7,-6,9,-5
Cc1cc(C(=O)COC(=O)c2n[nH]c(=O)c3ccccc23)c(C)n1C,-1,6,-12,28*,-2,3
COc1cccc(C(c2nnnn2C(C)(C)C)N2CCN(C/C=C/c3ccccc3)CC2)c1OC (stereo not given),-11,-21,-30,42*,18,-6
CCC(C(=O)Nc1sc(C(N)=O)c(C)c1C(=O)OC)c1ccccc1 (stereo not given),0,2,3,-1,-2,6
O=C(O)c1cn2c3c(ccc(Cl)c3c1=O)OCC2,1,6,26*,-28,4,-2
CCCCNS(=O)(=O)c1cccc(NC(=O)[C@H]2C[C@H](O)[C@@H](CO)O2)c1,-2,1,7,-17,-2,0
c1ccc(C2[C@H]3CN(Cc4cccnc4)[C@H](c4ccccc4)C34CC2(c2cccnc2)C4)cc1 (stereo not given in full),-11,-20,-31,40*,7,-8
Oc1ccccc1Oc1ncc(Br)c(N2CCOCC2)n1,-6,-23,-23,84*,11,-8
CCc1nc2ccc(C(=O)Nc3ccc4c(c3)OCC(=O)N4)cn2c1N(C)Cc1nccn1C,-7,1,2,-2,11,-8
O=C(COc1ccc(Cl)cc1Cl)NC(=S)Nc1ccc(CN2CCOCC2)cc1,-6,-16,-20,37*,14,-10
Cc1nnc(SCC(=O)c2cc(C)n(-c3ccc4c(c3)OCO4)c2C)s1,-1,-11,-8,3,27*,-1
COC(=O)c1sc(NC(=O)c2cc(-c3ccccc3)nc3ccccc23)c(C#N)c1C,5,-5,-8,9,6,8
COc1cccc(S(=O)(=O)Nc2cccc(C(=O)N3CCOCC3)c2)c1,-7,-17,-21,54*,-3,-5
CCC1CCCCN1S(=O)(=O)c1ccc(S(=O)(=O)N(Cc2cccs2)C2CC2)cc1 (stereo not given),-10,-22,-36,63*,11,-4
NS(=O)(=O)c1ccc(NC(=O)/C=C/c2cn(-c3ccccc3)nc2-c2cccc(Cl)c2)cc1,-5,7,10,-12,4,-1
Cc1cn([C@H]2C[C@H](O)[C@@H](CNC(=O)[C@H](N)Cc3cscn3)O2)c(=O)[nH]c1=O,0,0,3,-14,5,2
N=C1CCCC1C(=S)SCCC(N)=O (stereo not given),-1,2,-4,-7,-3,-2
CS(=O)(=O)c1ccc(-c2csc(C(O)c3cccc(Cl)c3)n2)cc1 (stereo not given),-1,-4,-11,5,9,1
CN(C)S(=O)(=O)c1cccc(NC(=O)C2CCCN(C(=O)c3ccc(Cl)cc3)C2)c1 (stereo not given),-2,1,-6,4,16,3
O=C(OCC(=O)N1CCCC1=O)c1cccc(S(=O)(=O)N2CCOCC2)c1,3,32*,10,1,-2,6
CC1(C(=O)Nc2ccc3c(c2)OCCO3)CN(S(C)(=O)=O)CC(=O)N1CC(F)(F)F (stereo not given),nt,-2,nt,nt,2,-3
SMILES,CHRM1 agonist,M5 PAM,CHRM1 PAM,M1 antag,M5 antag,M5 ag
OCCN(Cc1ccccn1)Cc1ccccn1,-12,2,-32,72*,-3,-3
O=c1c2sccc2n(Cc2cc(=O)n3ccccc3n2)c(=O)n1-c1ccccc1,-3,2,-2,-4,1,-2
C/C(=N\OCC(=O)N/N=C/c1ccc(C)cc1O)c1cccs1,0,33*,10,-3,13,1
CN1CCC(=O)N(CCOc2ccccc2)CC1,-3,20*,13,-2,-15,2
COc1ccc(CCn2c(C)nc3c(c(=O)c4ccccc4n3C)c2=O)cc1,-7,-12,-24,23,12,-2
CCOc1cccc(-c2c(C(=O)N/N=C/c3ccc(Br)cc3)nnn2-c2nonc2N)c1,19*,18*,22,6,1,18
COc1ccc(C(c2nnnn2C2CCCCC2)N2CCN(C/C=C/c3ccccc3)CC2)cc1 (stereo not given),-7,-22,-26,87*,58*,-7
CC12CCC(=O)C=C1CCC1C2C(O)CC2(C)C1CCC2(O)C(=O)COC(=O)CCC1CCCC1 (stereo not given),-11,-16,-31,41*,13,-3
CNc1cc(-c2ccc(O)cc2C)ncn1,0,-10,-4,5,2,2
O=C(/C=C/[C@H]1O[C@@H](n2cnc3c(NC(=O)c4ccccc4)ncnc32)[C@H](O)[C@@H]1O)NC1CCCCC1,-1,5,-1,-22,2,3
COc1ccc(NC2=NCC(=O)N2Cc2cccs2)cc1,0,21*,9,-12,-16,1
Clc1cccc(Cl)c1CSc1nnc(-c2ccncc2)s1,60*,4,-25,43*,5,4
CCN(CCn1cccn1)C(=O)CCc1nnc(CCCc2ccccc2)o1,-7,-9,5,-1,8,-2
Cc1ccccc1Oc1ccc2c(c1)[C@@H]1C[C@H](N(C)C(=O)c3ccco3)[C@H]([C@H](C)O)C(=O)N1CC2,-4,3,-2,0,-2,3
O=C(NCC(c1ccco1)N1CCCC1)c1ccc(S(=O)(=O)Nc2ccccc2F)cc1 (stereo not given),-7,-3,-25,66*,6,-8
CC(C)(C)c1ccc(S(=O)(=O)Nc2ccc(Cc3ccncc3)cc2)cc1,-2,-16,-22,62*,16,3
COc1ccc(C(=O)Nc2sc3c(c2C(=O)O)CC(C)(C)OC3)cc1,-4,-3,8,-6,10,0
CCCCN(C(=O)COC(=O)c1sccc1C)c1c(N)n(CCC)c(=O)[nH]c1=O,0,0,4,-11,4,0
